For test [1], the target named is Protein kinase C (PKC). As to the kind of experiment: Displacement of [3H]PDBU from protein kinase C. It is filed as protein assay, Rattus norvegicus.
The nature of test [2]: Inhibition of c-AMP dependent kinase (PKA) catalytic subunit. Also on record: species or system Bos taurus.
Test [3] deals with Protein kinase C (PKC). As to the kind of experiment: Inhibitory activity against protein kinase C of rat brain. Summed up: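 PKC purified from rat brain. The read-out was 32P transfer from 30 μM [γ-32P]ATP to histone IIIS (200 μg/mL) in 20 mM Hepes pH 7.5 with phosphatidylserine, 10 mM MgCl2, 100 μM CaCl2 and 47.5 μM EGTA, run 10 min at 30 °C. Reactions were TCA-precipitated, filtered and scintillation-counted. Lipid-independent activity was subtracted, and test levels were 4, 43 and 218 μM.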

Test [4] addresses Protein kinase C delta type (Homo sapiens, UniProt Q05655). As to the kind of experiment: Inhibition of protein kinase C delta. The gist of the method:
(§1)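 Recombinant human enzyme expressed by baculovirus in SF9 cells, then partially purified by homogenizing the pellet in Tris pH 8 detergent buffer, spinning, and running a DEAE column with a 0–500 mM NaCl gradient, with the peak pooled. The reaction was [γ-32P]ATP (30 μM) incorporation into histone IIIS (200 μg/mL) with phosphatidylserine, Ca2+/EGTA and Mg2+ in Hepes pH 7.5, run 10 min at 30 °C. It was stopped with TCA and counted on filters. No-lipid background was subtracted, and compounds were tested at 4, 43 and 218 μM.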

Test [5] concerns the target Protein kinase C alpha type (Homo sapiens, UniProt P17252). Nature of the test: Inhibition of protein kinase C alpha.
In test [6] the target is Protein kinase C gamma type (Homo sapiens, UniProt P05129). Nature of the test: Inhibition of protein kinase C gamma. Summed up:
as §1

Each structure is given as a SMILES string. “And” between values parts separate entries of the source, which are not always exact repeats. Equal values may be shown once.

Sequence of Protein kinase C delta type (Q05655 whole entry): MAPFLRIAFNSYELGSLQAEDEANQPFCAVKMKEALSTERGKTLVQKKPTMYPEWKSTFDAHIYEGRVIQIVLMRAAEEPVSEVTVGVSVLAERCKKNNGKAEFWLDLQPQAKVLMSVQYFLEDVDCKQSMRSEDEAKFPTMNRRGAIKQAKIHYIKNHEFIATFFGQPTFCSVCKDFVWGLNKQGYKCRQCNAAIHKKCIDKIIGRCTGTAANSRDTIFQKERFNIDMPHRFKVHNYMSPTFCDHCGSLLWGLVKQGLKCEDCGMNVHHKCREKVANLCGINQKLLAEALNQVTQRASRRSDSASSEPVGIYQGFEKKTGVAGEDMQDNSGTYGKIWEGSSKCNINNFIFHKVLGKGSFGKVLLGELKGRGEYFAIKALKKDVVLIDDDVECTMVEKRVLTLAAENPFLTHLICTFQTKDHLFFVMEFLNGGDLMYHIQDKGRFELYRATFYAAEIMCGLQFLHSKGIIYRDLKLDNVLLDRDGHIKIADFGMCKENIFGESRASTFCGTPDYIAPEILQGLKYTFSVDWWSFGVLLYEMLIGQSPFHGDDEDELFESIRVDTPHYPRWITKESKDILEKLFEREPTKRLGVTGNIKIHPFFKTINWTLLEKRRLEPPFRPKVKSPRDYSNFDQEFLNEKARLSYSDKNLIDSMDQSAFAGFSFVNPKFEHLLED

As to `CCOC(=O)c1cc(OCc2ccccc2)c(OCc2ccccc2)c(OCc2ccccc2)c1-c1c(C(=O)OCC)cc(OCc2ccccc2)c(OCc2ccccc2)c1OCc1ccccc1`, the IC50 in test [1] is greater than 272 µM; in test [2], 19 µM; in test [3], 50 µM and 96 µM and 75 µM.

Take `COc1c(OCc2ccccc2)c(OCc2ccccc2)cc2c1-c1c(cc(OCc3ccccc3)c(OCc3ccccc3)c1OC)C[N+]1(C2)Cc2cc(OCc3ccccc3)c(OCc3ccccc3)c(OC)c2-c2c(cc(OCc3ccccc3)c(OCc3ccccc3)c2OC)C1`: the IC50 in test [1] is greater than 272 µM; in test [2] it was 15 µM; in test [3], 87 µM.

In test [3], `COc1cc2c(c(OC)c1OC)-c1c(cc(OC)c(OC)c1OC)COC2` yielded an IC50 greater than 218 µM. With `COC(=O)c1cc(O)c(O)c(O)c1-c1c(C(=O)OC)cc(O)c(O)c1O`, in test [3], the IC50 was greater than 218 µM. For the molecule `O=C1OCC2O[C@@H](O)C3OC(=O)c4cc(O)c(O)c(O)c4-c4c(cc(O)c(O)c4O)C(=O)OC3C2OC(=O)c2cc(O)c(O)c(O)c2-c2c1cc(O)c(O)c2O` (stereo not given in full), the values for the IC50 in test [1], in test [2] and in test [3] were less than 50 µM, greater than 218 µM and 4 µM, respectively.

Consider `Oc1cc2c(c(O)c1O)-c1c(cc(O)c(O)c1O)COC2`, for which the IC50 in test [4] is 42 µM and 44 µM; in test [1] it was 54 µM; in test [2], 31 µM and 29 µM and > 218 µM; in test [5] it was 37 µM; in test [6] it was 34 µM and 30 µM; in test [3], 32 µM and 28 µM and 43 µM. For `c1ccc(COc2cc3c(c(OCc4ccccc4)c2OCc2ccccc2)-c2c(cc(OCc4ccccc4)c(OCc4ccccc4)c2OCc2ccccc2)COC3)cc1`, the IC50 in test [3] amounted to 180 µM. Molecule `BrCc1cc(OCc2ccccc2)c(OCc2ccccc2)c(OCc2ccccc2)c1-c1c(CBr)cc(OCc2ccccc2)c(OCc2ccccc2)c1OCc1ccccc1` returned an IC50 in test [3] of 103 µM. The same measure, in the same setting: then `COc1c(OCc2ccccc2)c(OCc2ccccc2)cc(CBr)c1-c1c(CBr)cc(OCc2ccccc2)c(OCc2ccccc2)c1OC`, with greater than 218 µM; and `O=Cc1cc(OCc2ccccc2)c(OCc2ccccc2)c(OCc2ccccc2)c1-c1c(C=O)cc(OCc2ccccc2)c(OCc2ccccc2)c1OCc1ccccc1`, with 131 µM; and `COC(=O)c1cc(OCc2ccccc2)c(OCc2ccccc2)c(OCc2ccccc2)c1-c1c(C(=O)OC)cc(OCc2ccccc2)c(OCc2ccccc2)c1OCc1ccccc1`, with 180 µM and 131 µM and > 218 µM. For `O=C(O[C@@H]1OC2COC(=O)c3cc(O)c(O)c(O)c3-c3c(cc(O)c(O)c3O)C(=O)OC2C2OC(=O)c3cc(O)c(O)c(O)c3-c3c(cc(O)c(O)c3O)C(=O)OC21)c1cc(O)c(O)c(O)c1` (stereo not given in full), the IC50 in test [1] is less than 50 µM; in test [2], greater than 218 µM; in test [3], 3 µM. In turn, `c1ccc(COc2cc3c(c(OCc4ccccc4)c2OCc2ccccc2)-c2c(cc(OCc4ccccc4)c(OCc4ccccc4)c2OCc2ccccc2)C[N+]2(C3)Cc3cc(OCc4ccccc4)c(OCc4ccccc4)c(OCc4ccccc4)c3-c3c(cc(OCc4ccccc4)c(OCc4ccccc4)c3OCc3ccccc3)C2)cc1` had an IC50 in test [3] of 131 µM.

On to `CCOC(=O)c1cc(O)c(O)c(O)c1-c1c(C(=O)OCC)cc(O)c(O)c1O`, for which the IC50 in test [3] is greater than 218 µM. In the case of `COCc1cc(O)c(O)c(O)c1-c1c(COC)cc(O)c(O)c1O`, the IC50 was greater than 218 µM in test [2], 43 µM in test [5], 50 µM in test [6] and 98 µM in test [3]. Take `COC(=O)c1cc(OCc2ccccc2)c(OCc2ccccc2)c(OC)c1-c1c(C(=O)OC)cc(OCc2ccccc2)c(OCc2ccccc2)c1OC`: the IC50 in test [3] was found to be 97 µM. Consider `COc1c(OCc2ccccc2)c(OCc2ccccc2)cc(C=O)c1-c1c(C=O)cc(OCc2ccccc2)c(OCc2ccccc2)c1OC`, for which the IC50 in test [3] was greater than 218 µM.

In test [3], `CCOC(=O)c1cc(OCc2ccccc2)c(OCc2ccccc2)c(OC)c1-c1c(C(=O)OCC)cc(OCc2ccccc2)c(OCc2ccccc2)c1OC` showed a concentration for half-maximal inhibition (IC50) of 94 µM. Molecule `COc1c(OCc2ccccc2)c(OCc2ccccc2)cc(CO)c1-c1c(CO)cc(OCc2ccccc2)c(OCc2ccccc2)c1OC` yielded an IC50 in test [3] greater than 218 µM. Consider `OCc1cc(OCc2ccccc2)c(OCc2ccccc2)c(OCc2ccccc2)c1-c1c(CO)cc(OCc2ccccc2)c(OCc2ccccc2)c1OCc1ccccc1`, for which the IC50 in test [1] is greater than 272 µM; in test [2] it was 21 µM; in test [3], 70 µM and 55 µM and 88 µM.

The molecule `OCc1cc(OCc2ccccc2)c(OCc2ccccc2)c(O)c1-c1c(CO)cc(OCc2ccccc2)c(OCc2ccccc2)c1O` yielded an IC50 in test [3] greater than 218 µM. `O=C(O[C@@H]1O[C@@H]2COC(=O)c3cc(O)c(O)c(O)c3-c3c(cc(O)c(O)c3O)C(=O)O[C@H]([C@H]1O)[C@@H]2O)c1cc(O)c(O)c(O)c1` [CORILAGIN] gave an IC50 in test [3] of 20 µM. As for `O=C(O[C@@H]1O[C@@H]2COC(=O)c3cc(O)c(O)c(O)c3-c3c(cc(O)c(O)c3O)C(=O)O[C@H]([C@H]1OC(=O)c1cc(O)c(O)c(O)c1)[C@@H]2OC(=O)c1cc(O)c(O)c(O)c1)c1cc(O)c(O)c(O)c1` [PUNICAFOLIN], the IC50 is less than 50 µM in test [1], greater than 218 µM in test [2] and 4 µM in test [3]. Take `CCCCCCCCCCCCC/C=C/[C@@H](O)[C@@H](N)CO` [SPHINGOSINE]: the IC50 in test [1] was determined as 23 µM; in test [3] it was 40 µM.
